Square brackets hold non-standard residues; d marks the D form. Peptide text beside a SMILES is read from it. Phe(4-NO2) = N[C@@H](Cc1ccc([N+](=O)[O-])cc1)C(=O)O; NMeY = CN[C@@H](Cc1ccc(O)cc1)C(=O)O
Legend:
[1] = target: Delta-type opioid receptor (Mus musculus, UniProt P32300); assay: Evaluated for inhibitory activity against Opioid receptor delta 1 of mouse vas deferens (MVD).; type: tissue-based
Mu-type opioid receptor [2] = target: T1, Mu-type opioid receptor (Cavia porcellus, UniProt P97266); assay: Binding affinities against Opioid receptor mu 1 of guinea pig brain membrane using [3H]DAGO as the radioligand using competition binding assays.
Method in brief: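 μ-site competition binding on crude P2 membranes from male Hartley guinea pig brain (1 g original wet weight/20 mL, 50 mM Tris-HCl pH 7.6) with 5 nM [3H]DAGO and varied competitor, 60 min at 25 °C. GF/B filtration (1% polyethylenimine presoaked), six ice-cold buffer rinses, scintillation counting. Nonspecific binding with 10 μM levallorphan. Mean of five or six determinations ± SEM.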

Mus musculus [3] = assay: Evaluated for analgesic effect using mouse tail-pinch test after intravenous administration; 2.08-7.27; type: functional
Method in brief: (§1)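 Mice, intravenous dosing, tail-pinch analgesia test. Four doses per compound, each dose tested on at least eight animals, giving ED50 in mg/kg.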

Mus musculus [4] = assay: Evaluated for analgesic effect using mouse tail-pinch test after intravenous administration; 1.27-3.29; type: functional; method in brief: as §1
Mus musculus [5] = assay: Evaluated for analgesic effect using mouse tail-pinch test after intravenous administration; 1.97-5.67; type: functional; method in brief: as §1
Mus musculus [6] = assay: Evaluated for analgesic effect using mouse tail-pinch test after intravenous administration; 0.25-2.26; type: functional; method in brief: as §1
Mus musculus [7] = assay: Evaluated for analgesic effect using mouse tail-pinch test after intravenous administration; 2.21-9.32; type: functional; method in brief: as §1
Mus musculus [8] = assay: Evaluated for analgesic effect using mouse tail-pinch test after intravenous administration; 9.61-14.34; type: functional; method in brief: as §1
Mu-type opioid receptor [9] = target: T1, Mu-type opioid receptor; assay: Evaluated for inhibitory activity against Opioid receptor mu 1 of guinea pig ileum (GPI); type: tissue-based
Mus musculus [10] = assay: Evaluated for analgesic effect using mouse tail-pinch test after intravenous administration; 0.64-2.34; type: functional; method in brief: as §1
Mus musculus [11] = species on record: Mus musculus; assay: animal or person; details: iv

Sequence of Delta-type opioid receptor (P32300 whole entry): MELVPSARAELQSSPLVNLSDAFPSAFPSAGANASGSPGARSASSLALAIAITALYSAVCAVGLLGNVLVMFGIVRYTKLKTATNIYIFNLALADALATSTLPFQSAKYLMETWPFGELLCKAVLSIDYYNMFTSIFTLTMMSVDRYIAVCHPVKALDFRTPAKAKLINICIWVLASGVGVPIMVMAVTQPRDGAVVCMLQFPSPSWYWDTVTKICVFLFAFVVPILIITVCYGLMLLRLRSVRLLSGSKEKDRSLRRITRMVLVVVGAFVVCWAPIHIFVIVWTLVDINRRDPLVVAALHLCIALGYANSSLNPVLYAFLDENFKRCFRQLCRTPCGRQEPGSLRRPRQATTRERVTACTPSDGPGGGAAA
T1 sequence (P97266 whole entry): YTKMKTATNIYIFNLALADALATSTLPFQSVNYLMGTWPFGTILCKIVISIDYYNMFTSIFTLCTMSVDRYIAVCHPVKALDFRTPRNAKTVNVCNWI

Question: With CN[C@@H](Cc1ccc(O)cc1)C(=O)NCC(=O)NCC(=O)N[C@H](Cc1ccccc1)C(=O)N[C@@H](CC(C)C)C(=O)N[C@@H](CCCNC(=N)N)C(=O)N[C@@H](CCCNC(=N)N)C(=O)N[C@@H](CC(C)C)C(N)=O as the molecule, how does the IC50 [1] read?
Answer: 5.2 nM

Question: What about the Ki (Mu-type opioid receptor [2]) of the same molecule?
Answer: 2.81 nM

Question: And the ED50 (Mus musculus [3])?
Answer: 3.89 mg/kg

Question: How did the ED50 (Mus musculus [4]) turn out when CN[C@@H](Cc1ccc(O)cc1)C(=O)NCC(=O)NCC(=O)N[C@H](Cc1ccccc1)C(=O)N[C@@H](CC(C)C)C(=O)N[C@@H](CCCN=C(N)N)C(=O)N(C)[C@@H](CCCN=C(N)N)C(=O)N[C@@H](CC(C)C)C(N)=O was run?
Answer: 2.04 mg/kg

Question: CCNC(=O)[C@H](CC(C)C)NC(=O)[C@H](CCCN=C(N)N)NC(=O)[C@H](CCCN=C(N)N)NC(=O)[C@H](CC(C)C)NC(=O)[C@@H](Cc1ccccc1)NC(=O)CNC(=O)CNC(=O)[C@H](Cc1ccc(O)cc1)NC was tested. Which ED50 (Mus musculus [5]) did it give?
Answer: 3.34 mg/kg

Question: With CCNC(=O)[C@@H](CC(C)C)NC(=O)[C@H](CCCN=C(N)N)N(C)C(=O)[C@H](CCCN=C(N)N)NC(=O)[C@H](CC(C)C)NC(=O)[C@H](Cc1ccccc1)NC(=O)CNC(=O)CNC(=O)[C@H](Cc1ccc(O)cc1)NC as the molecule, how does the ED50 (Mus musculus [6]) read?
Answer: 0.75 mg/kg

Question: With CN[C@@H](Cc1ccc(O)cc1)C(=O)NCC(=O)NCC(=O)N[C@@H](Cc1ccccc1)C(=O)N[C@@H](CC(C)C)C(=O)N(C)[C@@H](CCCN=C(N)N)C(=O)N[C@@H](CCCN=C(N)N)C(=O)N[C@H](CC(C)C)C(N)=O as the molecule, how does the ED50 (Mus musculus [7]) read?
Answer: 4.54 mg/kg

Question: What does the source list for CC(C)C[C@H](NC(=O)[C@H](CCCN=C(N)N)NC(=O)[C@H](CCCN=C(N)N)NC(=O)[C@H](CC(C)C)NC(=O)[C@H](Cc1ccccc1)NC(=O)CNC(=O)[C@H](C)NC(=O)[C@@H](N)Cc1ccc(O)cc1)C(N)=O (H-YAGFLRRL-NH2)?
Answer: IC50 [1]: 9.1 nM; ED50 (Mus musculus [8]): 11.7 mg/kg; IC50 (Mu-type opioid receptor [9]): 6.9 nM

Question: With CN[C@@H](Cc1ccc(O)cc1)C(=O)NCC(=O)NCC(=O)N[C@@H](Cc1ccc([N+](=O)[O-])cc1)C(=O)N[C@@H](CC(C)C)C(=O)N[C@@H](CCCN=C(N)N)C(=O)N[C@@H](CCCN=C(N)N)C(=O)N[C@@H](CC(C)C)C(N)=O (H-[NMeY]GG[Phe(4-NO2)]LRRL-NH2) as the molecule, how does the IC50 [1] read?
Answer: 3.8 nM

Question: What about the Ki (Mu-type opioid receptor [2]) of the same molecule?
Answer: 1.01 nM

Question: And the ED50 (Mus musculus [10])?
Answer: 1.23 mg/kg

Question: What about the IC50 (Mu-type opioid receptor [9]) of the same molecule?
Answer: 1.3 nM

Question: CN1CC[C@]23c4c5ccc(O)c4O[C@H]2[C@@H](O)C=C[C@H]3[C@H]1C5 [MORPHINE] was tested. Which ED50 (Mus musculus [11]) did it give?
Answer: 1.85 mg/kg

From ChEMBL document CHEMBL1124934, “Synthesis and structure-activity relationships of dynorphin A-(1-8) amide analogues” (J Med Chem, 1990)
